Test results from ChEMBL document CHEMBL4004832, “Synthesis, surfactant properties and antimicrobial activities of methyl glycopyranoside ethers” (2017).
Converted amounts (≈) assume the structure as drawn.

Legend:
[1] = test system: Escherichia coli; assay: Antibacterial activity against Escherichia coli ATCC 8739 after 18 hrs by broth microdilution assay; type: functional; settings: ATCC 8739, 18 h
[2] = test system: Listeria monocytogenes; assay: Antibacterial activity against Listeria monocytogenes CIP 103575 after 18 hrs by broth microdilution assay; type: functional; settings: CIP 103575, 18 h
How it was run: (§1)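 Broth MIC testing on Gram-positive strains followed CLSI M100-S17 recommendations. […] Values are in mmol/L. Amoxicillin was the control for Listeria and Enterococcus strains and oxacillin for S. aureus strains.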

[3] = test system: Enterococcus faecalis; assay: Antibacterial activity against Enterococcus faecalis ATCC 29212 after 18 hrs by broth microdilution assay; type: functional; settings: ATCC 29212, 18 h; how it was run: as §1
[4] = Surfactant property of the compound in water assessed as critical micelle concentration or minimal hydrotropic concentration by platinum rod based tensiometric method
How it was run: (§2)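 Surface tension of aqueous solutions was measured by a rod method based on the Wilhelmy plate. Water was progressively concentrated with a stock surfactant solution at constant volume. At each concentration, readings continued until stable (SD of the last 5 values 0.2 mN/m). MHC or CMC and the plateau γsat were taken from the tension vs concentration curves.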

[5] = test system: Pseudomonas aeruginosa; assay: Antibacterial activity against Pseudomonas aeruginosa ATCC 27853 after 18 hrs by broth microdilution assay; type: functional; settings: ATCC 27853, 18 h
[6] = test system: Staphylococcus aureus; assay: Antibacterial activity against Staphylococcus aureus ATCC 29213 after 18 hrs by broth microdilution assay; type: functional; settings: ATCC 29213, 18 h; how it was run: as §1
[7] = Surfactant property of the compound in aqueous solution assessed as critical micelle concentration or minimal hydrotropic concentration; how it was run: as §2
[8] = test system: Staphylococcus aureus; assay: Antibacterial activity against methicillin-resistant Staphylococcus aureus isolate HT 2002-0417 after 18 hrs by broth microdilution assay; type: functional; settings: isolate HT 2002-0417, 18 h
How it was run: (§3)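 Staphylococcus aureus reference strains and methicillin- and daptomycin-resistant isolates tested by MIC according to CLSI guidance (M100-S17), with oxacillin as control. The endpoint is the lowest concentration with no growth in all replicates versus a negative control at 18 h. Values are reported in mmol/L.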

[9] = test system: Staphylococcus aureus; assay: Antibacterial activity against daptomycin-resistant Staphylococcus aureus isolate ST 2014-1288 after 18 hrs by broth microdilution assay; type: functional; settings: isolate ST 2014-1288, 18 h; how it was run: as §3
[10] = test system: Staphylococcus aureus; assay: Antibacterial activity against methicillin-resistant Staphylococcus aureus Mu3 after 18 hrs by broth microdilution assay; type: functional; settings: Mu3, 18 h; how it was run: as §3
[11] = test system: Staphylococcus aureus; assay: Antibacterial activity against daptomycin-resistant Staphylococcus aureus isolate ST 2015-0989 after 18 hrs by broth microdilution assay; type: functional; settings: isolate ST 2015-0989, 18 h; how it was run: as §3
[12] = test system: Staphylococcus aureus; assay: Antibacterial activity against Staphylococcus aureus ATCC 25923 after 18 hrs by broth microdilution assay; type: functional; settings: ATCC 25923, 18 h; how it was run: as §3
[13] = test system: Staphylococcus aureus; assay: Antibacterial activity against methicillin-resistant Staphylococcus aureus isolate HT 2004-0012 after 18 hrs by broth microdilution assay; type: functional; settings: isolate HT 2004-0012, 18 h; how it was run: as §3
[14] = test system: Staphylococcus aureus; assay: Antibacterial activity against methicillin-resistant Staphylococcus aureus isolate HT 2006-1004 after 18 hrs by broth microdilution assay; type: functional; settings: isolate HT 2006-1004, 18 h; how it was run: as §3
[15] = test system: Staphylococcus aureus; assay: Antibacterial activity against daptomycin-resistant Staphylococcus aureus isolate ST 2015-0188 after 18 hrs by broth microdilution assay; type: functional; settings: isolate ST 2015-0188, 18 h; how it was run: as §3
[16] = test system: Staphylococcus aureus; assay: Antibacterial activity against methicillin-resistant Staphylococcus aureus isolate LY 1999-0053 after 18 hrs by broth microdilution assay; type: functional; settings: isolate LY 1999-0053, 18 h; how it was run: as §3
[17] = test system: Staphylococcus aureus; assay: Antibacterial activity against methicillin-resistant Staphylococcus aureus LAC USA300 after 18 hrs by broth microdilution assay; type: functional; how it was run: as §3
[18] = test system: Listeria monocytogenes; assay: Antibacterial activity against Listeria monocytogenes isolate 015181840701 after 18 hrs by broth microdilution assay; type: functional; settings: isolate 015181840701, 18 h; how it was run: as §1
[19] = test system: Listeria monocytogenes; assay: Antibacterial activity against Listeria monocytogenes isolate 015189074801 after 18 hrs by broth microdilution assay; type: functional; settings: isolate 015189074801, 18 h; how it was run: as §1
[20] = test system: Enterococcus faecium; assay: Antibacterial activity against Enterococcus faecium CIP 103510 after 18 hrs by broth microdilution assay; type: functional; settings: CIP 103510, 18 h
How it was run: (§4)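 Enterococcus faecium strains (reference, clinical isolates, VanA isolate) tested by MIC following CLSI recommendations (M100-S17), with amoxicillin as control. […] Values are expressed in mmol/L.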

[21] = test system: Enterococcus faecalis; assay: Antibacterial activity against Enterococcus faecalis isolate 015206179901 after 18 hrs by broth microdilution assay; type: functional; settings: isolate 015206179901, 18 h; how it was run: as §1
[22] = test system: Enterococcus faecium; assay: Antibacterial activity against Enterococcus faecium isolate 015205731401 after 18 hrs by broth microdilution assay; type: functional; settings: isolate 015205731401, 18 h; how it was run: as §1
[23] = test system: Listeria monocytogenes; assay: Antibacterial activity against Listeria monocytogenes isolate 015170199001 after 18 hrs by broth microdilution assay; type: functional; settings: isolate 015170199001, 18 h; how it was run: as §1
[24] = test system: Enterococcus faecium; assay: Antibacterial activity against […] Enterococcus faecium isolate 0151850763 after 18 hrs by broth microdilution assay; type: functional; settings: isolate 0151850763, 18 h; how it was run: as §4
[25] = test system: Enterococcus faecium; assay: Antibacterial activity against Enterococcus faecium isolate 015205261801 after 18 hrs by broth microdilution assay; type: functional; settings: isolate 015205261801, 18 h; how it was run: as §4
[26] = test system: Enterococcus faecalis; assay: Bactericidal activity against Enterococcus faecalis ATCC 29212 after 18 hrs by broth microdilution assay; type: functional
How it was run: (§5)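 MBC is the lowest concentration giving at least 99.9% reduction of the initial inoculum. Values are in mmol/L.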

[27] = test system: Staphylococcus aureus; assay: Bactericidal activity against Staphylococcus aureus ATCC 29213 after 18 hrs by broth microdilution assay; type: functional; how it was run: as §5
[28] = test system: Listeria monocytogenes; assay: Bactericidal activity against Listeria monocytogenes CIP 103575 after 18 hrs by broth microdilution assay; type: functional; how it was run: as §5

| SMILES | MIC [1] [µM] | MIC [2] [µM] | MIC [3] [µM] | MIC [5] [µM] | MIC [6] [µM] | CMC [4] [mmol/L] | CMC [7] [mmol/L] | also measured |
| --- | --- | --- | --- | --- | --- | --- | --- | --- |
| CCCCCCCCCCCCO[C@@H]1O[C@H](CO)[C@@H](O)[C@H](O)[C@H]1O |  |  |  |  |  |  | 0.19 |  |
| Cc1onc(-c2ccccc2)c1C(=O)N[C@@H]1C(=O)N2[C@@H]1SC(C)(C)[C@@H]2C(=O)O [OXACILLIN] |  |  |  |  | 1 (≈ 0.401 µg/mL) |  |  | MIC [8]: 160 µM (≈ 64.2 µg/mL); MIC [9]: 160 µM (≈ 64.2 µg/mL); MIC [10]: 640 µM (≈ 257 µg/mL); MIC [11]: 320 µM (≈ 128 µg/mL); MIC [12]: 50 µM (≈ 20.1 µg/mL); MIC [13]: 80 µM (≈ 32.1 µg/mL); MIC [14]: 320 µM (≈ 128 µg/mL); MIC [15]: 160 µM (≈ 64.2 µg/mL); MIC [16]: 160 µM (≈ 64.2 µg/mL); MIC [17]: 160 µM (≈ 64.2 µg/mL) |
| CCCCCCCCCCCCO[C@H]1O[C@H](CO)C(O[C@H]2O[C@H](CO)[C@@H](O)[C@H](O)[C@H]2O)[C@H](O)[C@H]1O (single isomer, unassigned) |  |  |  |  |  |  | 0.15 |  |
| CC1(C)S[C@@H]2[C@H](NC(=O)[C@H](N)c3ccc(O)cc3)C(=O)N2[C@H]1C(=O)O [AMOXICILLIN] |  | 2 (≈ 0.731 µg/mL) | 2 (≈ 0.731 µg/mL) |  |  |  |  | MIC [18]: 2 µM (≈ 0.731 µg/mL); MIC [19]: 2 µM (≈ 0.731 µg/mL); MIC [20]: 60 µM (≈ 21.9 µg/mL); MIC [21]: 2 µM (≈ 0.731 µg/mL); MIC [22]: 250 µM (≈ 91.4 µg/mL); MIC [23]: 4 µM (≈ 1.46 µg/mL); MIC [24]: 500 µM (≈ 183 µg/mL); MIC [25]: 250 µM (≈ 91.4 µg/mL) |
| CCCCCCCCC[C@@H]1OC[C@H]2O[C@H](OC)[C@H](O)[C@@H](O)[C@@H]2O1 |  |  |  |  |  | 0.15 |  |  |
| CCCC[C@@H]1OC[C@H]2O[C@H](OC)[C@H](O)[C@@H](O)[C@@H]2O1 | > 4000 | > 4000 | > 4000 | > 4000 | > 4000 | 82 |  |  |
| CCCCCCCCCCCC(=O)OC[C@H]1O[C@H](O[C@H]2[C@H](O)[C@@H](O)C(O)O[C@@H]2CO)[C@H](O)[C@@H](O)[C@@H]1O (some centres undefined) |  |  |  |  |  |  | 0.24 |  |

Further lines, with some results ahead:

| MIC [1] [µM] | MIC [2] [µM] | MIC [3] [µM] | MIC [5] [µM] | MIC [6] [µM] | SMILES | CMC [4] [mmol/L] | CMC [7] [mmol/L] | also measured |
| --- | --- | --- | --- | --- | --- | --- | --- | --- |
| > 4000 | 2000 (≈ 613 µg/mL) | > 4000 | > 4000 | 2000 (≈ 613 µg/mL) | CCCCCCCCOC[C@H]1O[C@H](OC)[C@H](O)[C@@H](O)[C@@H]1O | 0.434 |  |  |
|  | 80 (≈ 30.1 µg/mL) |  |  | 320 (≈ 120 µg/mL) | CCCCCCCCCCCC(=O)OC[C@H]1O[C@H](OC)[C@H](O)[C@@H](O)[C@@H]1O |  | 0.052 |  |
| > 4000 | > 4000 | > 4000 | > 4000 | > 4000 | CCCCCOC[C@H]1O[C@H](OC)[C@H](O)[C@@H](O)[C@@H]1O | 35 |  |  |
| > 4000 | > 4000 | > 4000 | > 4000 | > 4000 | CCCCCCOC[C@H]1O[C@H](OC)[C@H](O)[C@@H](O)[C@@H]1O | 13.4 |  |  |
|  | 500 (≈ 167 µg/mL) | 500 (≈ 167 µg/mL) |  | 2000 (≈ 669 µg/mL) | CCCCCCCCCCOC[C@H]1O[C@H](OC)[C@H](O)[C@@H](O)[C@@H]1O | 0.277 |  | MBC<=99.9 [26]: 500 µM (≈ 167 µg/mL); MBC<=99.9 [27]: 2000 µM (≈ 669 µg/mL); MBC<=99.9 [28]: 500 µM (≈ 167 µg/mL) |
